Test [1] relates to HEK293. Description: Induction of apoptosis in HEK293 cells assessed as viable cells at 0.48 uM after 24 hrs by Annexin V/propidium iodide-dual staining based FACS analysis (reference value: 90.31%). The test is classed as functional. The note with it: Homo sapiens, HEK293, 24 h; read-out: Activity. Background: A flow cytometer gives signals particle by particle.
Test [2] has as its system HEK293. Description: Induction of apoptosis in HEK293 cells assessed as necrotic cells at 0.48 uM after 24 hrs by Annexin V/propidium iodide-dual staining based FACS analysis (reference value: 3.35%). The test is classed as functional, Homo sapiens.
In test [3] the test system is HEK293. Briefly: Induction of apoptosis in HEK293 cells assessed as viable cells at 0.1 uM after 24 hrs by Annexin V/propidium iodide-dual staining based FACS analysis (reference value: 90.31%). The note with it: Homo sapiens, HEK293, 24 h; read-out: Activity. Format: functional.
For test [4], the target named is DNA topoisomerase 2-alpha (Homo sapiens) (UniProt P11388). Description: Inhibition of human Top2alpha using pHOT as substrate assessed as suppression of relaxation of DNA supercoil at >1 uM after 30 mins administered prior to enzyme addition by ethidium bromide-based agarose gel electrophoresis.
Sequence of DNA topoisomerase 2-alpha (Homo sapiens) (P11388 whole entry): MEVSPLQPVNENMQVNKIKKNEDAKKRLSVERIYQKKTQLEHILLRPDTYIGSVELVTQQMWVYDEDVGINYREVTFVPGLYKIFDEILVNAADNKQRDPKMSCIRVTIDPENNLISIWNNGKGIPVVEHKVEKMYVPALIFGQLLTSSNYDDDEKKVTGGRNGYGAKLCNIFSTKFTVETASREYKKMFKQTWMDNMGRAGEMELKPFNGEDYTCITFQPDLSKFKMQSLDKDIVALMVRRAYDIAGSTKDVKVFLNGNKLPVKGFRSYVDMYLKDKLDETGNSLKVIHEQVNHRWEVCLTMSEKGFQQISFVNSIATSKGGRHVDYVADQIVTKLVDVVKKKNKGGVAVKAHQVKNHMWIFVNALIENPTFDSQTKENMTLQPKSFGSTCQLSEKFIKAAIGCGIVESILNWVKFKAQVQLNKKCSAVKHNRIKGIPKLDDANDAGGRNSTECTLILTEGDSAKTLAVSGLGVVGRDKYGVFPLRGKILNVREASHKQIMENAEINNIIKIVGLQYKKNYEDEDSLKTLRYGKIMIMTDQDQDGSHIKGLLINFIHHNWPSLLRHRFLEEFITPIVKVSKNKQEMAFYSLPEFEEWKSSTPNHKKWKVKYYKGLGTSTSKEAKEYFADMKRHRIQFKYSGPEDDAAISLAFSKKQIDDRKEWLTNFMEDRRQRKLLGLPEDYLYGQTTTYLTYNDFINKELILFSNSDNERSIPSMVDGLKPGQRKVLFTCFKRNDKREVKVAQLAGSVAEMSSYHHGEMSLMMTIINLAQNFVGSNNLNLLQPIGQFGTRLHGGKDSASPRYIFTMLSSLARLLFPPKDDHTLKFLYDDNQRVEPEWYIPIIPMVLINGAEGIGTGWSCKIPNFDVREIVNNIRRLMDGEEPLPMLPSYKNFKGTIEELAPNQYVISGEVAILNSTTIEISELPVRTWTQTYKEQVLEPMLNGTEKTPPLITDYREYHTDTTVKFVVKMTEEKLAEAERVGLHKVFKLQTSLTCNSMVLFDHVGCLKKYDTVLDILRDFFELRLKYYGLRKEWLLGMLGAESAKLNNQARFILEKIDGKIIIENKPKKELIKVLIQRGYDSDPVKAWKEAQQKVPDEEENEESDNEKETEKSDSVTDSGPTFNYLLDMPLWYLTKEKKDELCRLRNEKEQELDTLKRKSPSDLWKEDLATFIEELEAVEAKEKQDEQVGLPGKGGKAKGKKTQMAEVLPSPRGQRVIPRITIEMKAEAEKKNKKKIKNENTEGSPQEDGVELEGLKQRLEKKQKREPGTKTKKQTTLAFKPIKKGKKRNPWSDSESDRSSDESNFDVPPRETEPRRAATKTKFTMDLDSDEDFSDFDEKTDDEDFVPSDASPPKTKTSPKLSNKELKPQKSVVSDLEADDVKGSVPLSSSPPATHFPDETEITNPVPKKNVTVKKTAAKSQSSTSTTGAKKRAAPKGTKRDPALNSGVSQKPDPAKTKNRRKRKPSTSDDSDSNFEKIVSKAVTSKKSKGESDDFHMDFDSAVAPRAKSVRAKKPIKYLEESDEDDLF
In test [5] the test system is HEK293. Briefly: Induction of apoptosis in HEK293 cells assessed as late apoptotic cells at 0.19 uM after 24 hrs by Annexin V/propidium iodide-dual staining based FACS analysis (reference value: 4.30%). The test is classed as functional, Homo sapiens.
For test [6], the system named is HEK293. Briefly: Induction of apoptosis in HEK293 cells assessed as early apoptotic cells at 0.1 uM after 24 hrs by Annexin V/propidium iodide-dual staining based FACS analysis (reference value: 2.04%). The test is classed as functional, Homo sapiens.
Test [7] has as its system HEK293. Briefly: Induction of apoptosis in HEK293 cells assessed as early apoptotic cells at 0.48 uM after 24 hrs by Annexin V/propidium iodide-dual staining based FACS analysis (reference value: 2.04%). The test is classed as functional, Homo sapiens.
Test [8] concerns HEK293. Briefly: Induction of apoptosis in HEK293 cells assessed as necrotic cells at 0.1 uM after 24 hrs by Annexin V/propidium iodide-dual staining based FACS analysis (reference value: 3.35%). The test is classed as functional, Homo sapiens.
Test [9] deals with HEK293. Briefly: Induction of apoptosis in HEK293 cells after 24 hrs by Annexin V/propidium iodide-dual staining based FACS analysis. The test is classed as functional, cell-based. The note with it: Homo sapiens.
Test [10] concerns HEK293. Briefly: Induction of apoptosis in HEK293 cells assessed as early apoptotic cells at 0.19 uM after 24 hrs by Annexin V/propidium iodide-dual staining based FACS analysis (reference value: 2.04%). Format: functional, Homo sapiens.
Test [11] concerns HEK293. Description: Induction of apoptosis in HEK293 cells assessed as late apoptotic cells at 0.1 uM after 24 hrs by Annexin V/propidium iodide-dual staining based FACS analysis (reference value: 4.30%). The test is classed as functional, Homo sapiens.
The test system of test [12] is HEK293. Briefly: Induction of apoptosis in HEK293 cells assessed as viable cells at 0.19 uM after 24 hrs by Annexin V/propidium iodide-dual staining based FACS analysis (reference value: 90.31%). The note with it: Homo sapiens, HEK293, 24 h; read-out: Activity. Format: functional.
In test [13] the target is T1, DNA topoisomerase 1 (Homo sapiens) (UniProt P11387).
T1 sequence (whole entry): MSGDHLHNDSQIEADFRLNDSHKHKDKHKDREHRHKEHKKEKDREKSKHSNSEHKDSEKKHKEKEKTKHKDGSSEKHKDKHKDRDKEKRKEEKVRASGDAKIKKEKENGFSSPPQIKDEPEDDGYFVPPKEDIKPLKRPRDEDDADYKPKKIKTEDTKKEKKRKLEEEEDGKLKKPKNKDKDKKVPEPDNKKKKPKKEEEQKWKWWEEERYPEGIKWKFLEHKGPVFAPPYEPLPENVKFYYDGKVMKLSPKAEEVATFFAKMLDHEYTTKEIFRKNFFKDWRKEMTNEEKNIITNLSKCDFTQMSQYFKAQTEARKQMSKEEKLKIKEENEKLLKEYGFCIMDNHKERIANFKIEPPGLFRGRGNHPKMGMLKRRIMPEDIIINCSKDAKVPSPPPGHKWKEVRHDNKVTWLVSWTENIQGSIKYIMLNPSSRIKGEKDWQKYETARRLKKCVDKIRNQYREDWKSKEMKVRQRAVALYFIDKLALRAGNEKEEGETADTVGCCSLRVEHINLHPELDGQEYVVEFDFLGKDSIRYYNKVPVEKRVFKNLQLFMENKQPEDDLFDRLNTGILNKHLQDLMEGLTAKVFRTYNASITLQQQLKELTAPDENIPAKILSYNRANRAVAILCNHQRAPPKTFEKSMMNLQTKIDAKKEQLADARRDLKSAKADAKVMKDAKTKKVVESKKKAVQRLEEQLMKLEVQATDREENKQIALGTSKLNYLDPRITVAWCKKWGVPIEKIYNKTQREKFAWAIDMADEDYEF
Briefly: Inhibition of human Top1 using pHOT as substrate assessed as suppression of relaxation of DNA supercoil at >50 uM after 30 mins by ethidium bromide-based agarose gel electrophoresis.

The nature of test [14]: Cytotoxicity against HEK293 cells assessed as reduction in cell viability after 24 hrs by MTT assay. Format: functional, cell-based. The note with it: Homo sapiens, HEK293, 24 h. Put shortly: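 HEK293 (HPA Culture Collections) monolayers in DMEM with 10% FBS and 1% penicillin–streptomycin, 37 °C, humidified 5% CO2. Compound dissolved in DMSO, then diluted in culture medium. Antiproliferative read-out by MTT tetrazolium reduction to formazan. Etoposide run as positive control. IC50 determined.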
On the technique in general: Formazan colour is commonly taken as a measure of viable cells.

Test [15] relates to HEK293. Briefly: Induction of apoptosis in HEK293 cells assessed as late apoptotic cells at 0.48 uM after 24 hrs by Annexin V/propidium iodide-dual staining based FACS analysis (reference value: 4.30%). Format: functional, Homo sapiens.
Test [16] has as its system HEK293. Briefly: Induction of apoptosis in HEK293 cells assessed as necrotic cells at 0.19 uM after 24 hrs by Annexin V/propidium iodide-dual staining based FACS analysis (reference value: 3.35%). The test is classed as functional, Homo sapiens.

pIC50: −log10 of the molar value. Activity calls are given as the source filed them. The calls are words filed in the database; no cut-off is given here.

As for `CCCCCCCCCCCC/C=C\CC/C=C\CCCCCCCCCCCCC1=C[C@H](C)OC1=O`, the viability at 0.48 µM in test [1] is 48.6%. In addition, the Activity is 7.91% in test [2]; 15.3% in test [5]; 5.31% in [6]; 16.14% in test [7]; 4.3% in test [8]; “Dose-dependent effect” in test [9]. The Activity in [10] is 10.49%; in test [11], 8.09%; in test [15], 27.32%; in test [16], 6.7%. Further, the viability at 0.1 µM in test [3] amounted to 82.3%. In addition, the inhibition result in test [4] and in test [13] was “Active” throughout. For the same compound, in [12], the viability at 0.19 µM came to 67.5%. Moreover, the pIC50 (usually −log10 of the IC50, conventionally taken in molar units) in test [14] is 6.41.
As to `COc1cc([C@@H]2c3cc4c(cc3[C@@H](O[C@@H]3O[C@@H]5CO[C@@H](C)O[C@H]5[C@H](O)[C@H]3O)[C@H]3COC(=O)[C@H]23)OCO4)cc(OC)c1O` [ETOPOSIDE], in [14], the pIC50 is 6.22.

The values are drawn from ChEMBL document CHEMBL3865839, “Short Route to the Total Synthesis of Natural Muricadienin and Investigation of Its Cytotoxic Properties” (J Nat Prod, 2016).
